Screening data (PubChem BioAssay)
A selection: hits, their analogues and other compounds. The true share with any hit is near 1.6%.
Scp1 inh: Scp-1 (human) phosphatase inhibition; Q9GZU7; inhibition, % at 20 µM; Recombinant Scp1, phosphopeptide, malachite green phosphate absorbance; AID 493091; hit rate 0.88% among 340,000;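 active means inhibition above about 50% at 20 µM, limit read from the data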;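 further: plate controls were DMSO wells with enzyme for no effect and wells lacking enzyme for full effect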
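Assay system: SCP-1 catalytic fragment, aa 76-261 | Buffer or medium: Tris acetate buffer pH 5.5 with MgCl2 and Tween-20 | Compound: One concentration, 20 µM, with 1.0% DMSO | Also added: Phospho 17-mer peptide substrate | Signal: Absorbance at 630 nm | Incubation: 45 min enzyme reaction at room temperature | Measure: % inhibition of SCP-1 phosphate liberation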
CFTR F508del cor: CFTR F508del correction in bronchial cells. CFBE cells, YFP halide quenching; stimulated with forskolin plus potentiator P3; % fluorescence drop versus neutral controls. activity (quench increase), % at 7.58 µM. hit rate 0.36% among 350,000;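 active means mean added fluorescence quench of at least 8% versus neutral control, with both replicates also reaching 8%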;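 further: cells transiently co-express mutant CFTR-F508del with the halide-sensitive YFP; corrector assay measuring rescue of mutant channel to the surface after 24 h compound exposure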
SUMO1 PPI mod: alters human SUMO1 binding to SIM partners. inhibition, % at 20 µM. AID 602429. P63165. hit rate 0.33% among 360,000. SUMO1 binding to a labelled peptide, TR-FRET, 1 h; in the data active means inhibition above about 37%
DNMT1 block: DNMT1 (human) enzyme inhibition. P26358. DNMT1 molecular beacon, Hinp1I cleavage, fluorescence. inhibition (reported as % activation of signal), % at 10 µM. hit rate 0.83% among 360,000. AID 588458; in the data active means inhibition above about 50%
STEP block: blocks human striatal-enriched tyrosine phosphatase; inhibition, % at 20 µM; recombinant STEP, OMFP fluorogenic substrate, fluorescence; hit rate 0.25% among 360,000; P54829; AID 588621;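 active means inhibition at 20 µM, scaled per plate between control wells, above about 37%, limit read from the data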;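 further: 0% = DMSO with enzyme and substrate and 100% = substrate only without enzyme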
Target sequence (P54829 whole entry, looked up): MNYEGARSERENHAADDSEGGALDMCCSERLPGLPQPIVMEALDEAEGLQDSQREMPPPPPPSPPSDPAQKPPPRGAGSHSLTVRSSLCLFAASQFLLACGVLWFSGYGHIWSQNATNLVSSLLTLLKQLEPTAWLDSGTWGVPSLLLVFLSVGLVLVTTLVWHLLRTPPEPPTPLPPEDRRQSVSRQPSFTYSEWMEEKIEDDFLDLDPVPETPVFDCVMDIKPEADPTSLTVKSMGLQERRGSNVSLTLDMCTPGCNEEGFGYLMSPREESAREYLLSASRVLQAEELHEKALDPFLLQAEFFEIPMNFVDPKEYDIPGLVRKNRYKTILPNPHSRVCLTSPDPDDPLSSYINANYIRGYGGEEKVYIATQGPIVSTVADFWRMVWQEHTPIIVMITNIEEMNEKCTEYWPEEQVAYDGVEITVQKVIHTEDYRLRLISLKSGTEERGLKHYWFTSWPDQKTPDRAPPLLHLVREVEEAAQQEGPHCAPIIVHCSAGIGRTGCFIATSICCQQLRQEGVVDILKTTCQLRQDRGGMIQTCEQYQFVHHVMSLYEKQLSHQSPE
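Material: STEP (striatal-enriched tyrosine phosphatase) enzyme, cell-free; Compound dosing: 20 µM single dose in 1% DMSO; Technique: fluorescence read at 480 nm ex / 540 nm em; Times: reaction 20 min, ambient temperature; Medium: 50 mM Bis-Tris pH 6.0 with 2.5 mM DTT and 0.005% Tween 20; Also added: OMFP at 25 µM.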
LMPTP inh: blocks human LMPTP phosphatase. inhibition, % at 20 µM. hit rate 0.22% among 360,000. P24666. recombinant LMPTP-A, OMFP fluorogenic substrate, fluorescence intensity;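 active means compounds that cut the enzyme signal by at least half of the control window in the single-dose screen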;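 further: plate controls were DMSO wells with enzyme plus substrate for no effect and substrate without enzyme for full effect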
Target sequence (P24666 whole entry, looked up): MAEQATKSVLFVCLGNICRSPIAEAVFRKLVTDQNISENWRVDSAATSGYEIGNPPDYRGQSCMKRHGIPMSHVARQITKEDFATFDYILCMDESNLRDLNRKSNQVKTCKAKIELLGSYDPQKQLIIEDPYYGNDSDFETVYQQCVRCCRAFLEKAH
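Assay system: LMPTP-A enzyme. Input: 0.625 nM LMPTP-A final. Probe or stimulus: 400 µM OMFP. Compound dosing: single 20 µM dose. Schedule: 50 min dark incubation at room temperature. Detection: fluorescence intensity of OMFP turnover product. Read-out: percent inhibition versus substrate-only and uninhibited controls. Benchmarks: no-enzyme low control, uninhibited high control.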
Scp-1 conf: confirmation of human Scp-1 phosphatase inhibitors; shares compounds with Scp1 inh; recombinant SCP-1 catalytic domain, phosphate release, malachite green absorbance; inhibition, % at 20 µM; hit rate 61% among 2,500;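 further: plate controls were DMSO with enzyme for no effect and buffer wells lacking enzyme for full effect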
MG interference: interferes with malachite green readout, flagging false Scp-1 hits; shares compounds with Scp1 inh; Colorimetric interference counterscreen, malachite green absorbance 630 nm; apparent inhibition (interference), % at 20 µM; 2,500 tested, under 10 active; AID 540313;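 further: compounds added after enzyme reaction finished so only phosphate colour detection is probed; plate controls were DMSO wells with completed Scp-1 reaction for no effect and substrate wells lacking enzyme for full effect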
Scp-1 Tm shift: Scp-1 (human) binding by thermal shift. Recombinant SCP1, Sypro Orange thermal shift Tm. hit rate 25% among 1,500. thermal shift relative to vanadate control, % at 40 µM. shares compounds with Scp1 inh;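 active means substances whose mean melting-temperature shift, as a percentage of the reference inhibitor's shift, reaches about 5.3%, limit read from the data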;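 further: 0% = Tm of DMSO wells and 100% = Tm with sodium orthovanadate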
* marks the source's active call; other numbers are inactive results; . = no result shown.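 How the source made its calls, unless noted: active means inhibition of at least 30% at 20 µM; inactive means the rest.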

SMILES	Scp1 inh	CFTR F508del cor	SUMO1 PPI mod	DNMT1 block	STEP block	LMPTP inh	Scp-1 conf	MG interference	others
O=C(Cn1c(=O)cnc2ccccc21)Nc1cc(Cl)ccc1N1CCOCC1	53.0*	0.2	-12.3	39.6	12.3	1.0	47.6*	-11.2	Scp-1 Tm shift=3.3
O=C(N/N=C/C=C/c1ccco1)c1cnccn1	5.3	-2.1	-5.7	11.0	0.6	-0.4	.	.
Cc1ccc2nc(Cl)c(/C=N/NC(=O)c3ccccc3O)cc2c1	72.5*	.	6.2	-3.1	2.1	2.7	21.0	-5.2
O=C1c2ccccc2C(=O)N1Nc1ccc([N+](=O)[O-])cc1[N+](=O)[O-]	51.6*	0.5	1.7	2.7	18.1	8.8	45.5*	-4.3	Scp-1 Tm shift=-15.1
O=C1NCCN1CCNS(=O)(=O)c1ccc2ccccc2c1	-8.0	.	-0.6	-1.3	-1.3	-1.5	-1.2	-2.1
CO[C@H]1CN(C)C(=O)c2cc(NC(=O)C3CCCC3)ccc2OC[C@H](C)N(CCC(F)(F)F)C[C@@H]1C	.	0.4	.	.	.	.	.	.
O=C(CSc1ncn(-c2ccccc2)n1)Nc1nc2c(s1)CCCC2	78.8*	.	10.8	35.9	7.4	3.7	63.9*	-7.6	Scp-1 Tm shift=-0.9
CCC(=O)Nc1ccc2c(c1)C(=O)N(C)C[C@@H](OC)[C@H](C)CN(C(=O)c1cccnc1)[C@@H](C)CO2	.	-0.9	.	.	.	.	.	.
CCCc1nc2sc3c(SCC(=O)NCc4ccco4)ncnc3c2c2c1CCC2	81.7*	.	6.6	90.7*	21.2	4.1	59.5*	-18.0	Scp-1 Tm shift=2.1
C[C@@H]1CN([C@H](C)CO)C(=O)c2cccc(NS(=O)(=O)c3cn(C)cn3)c2O[C@H]1CN(C)C(=O)NC1CCCCC1	.	-2.0	.	.	.	.	.	.
C[C@@H]1CN([C@@H](C)CO)C(=O)Cc2cc(NS(=O)(=O)c3cn(C)cn3)ccc2O[C@@H]1CN(C)C(=O)Nc1ccccc1	88.0*	-1.1	3.4	2.0	3.0	-0.2	61.7*	-8.2	Scp-1 Tm shift=-3.6
COCC#Cc1cnc2c(c1)C(=O)N([C@@H](C)CO)C[C@H](C)[C@H](CN(C)C(=O)Cc1ccncc1)O2	.	0.1	.	.	.	.	.	.
O=C(NCCc1ccccc1)C1CC(=O)N(c2ccc3c(c2)OCCO3)C1 (stereo not drawn)	-1.2	-3.5	3.1	-0.1	1.3	-0.9	-16.6	-11.8
CCOc1ccc(S(=O)(=O)NCc2ccccc2Cl)cc1C(N)=O	0.4	2.0	1.6	-3.4	-4.3	-0.5	-21.2	-18.9
Cc1ccc(C)c(-c2cc(C(=O)Nc3cccnc3)c3ccccc3n2)c1	-3.1	2.7	-4.6	-4.1	-0.1	0.2	.	.
O=C(/C=C/c1ccco1)NC(=S)Nc1nc(-c2ccc(Cl)cc2)cs1	-2.7	.	-2.8	-2.7	-0.6	2.1	.	.
CCOC(=O)c1sc(NC(=O)c2cc(-c3ccc(C)cc3)nc3ccccc23)c(C#N)c1C	-10.8	.	4.4	-22.9	9.5	1.9	.	.
COc1ccc(NC(=O)CSc2nnc(C)c3ccccc23)cc1	0.0	-2.2	-1.1	-1.3	-0.9	-0.9	.	.
O=C(Nc1ccc(Br)cc1Cl)c1cnccn1	67.9*	0.6	7.0	47.7	2.3	-0.2	55.0*	-22.8	Scp-1 Tm shift=8.8*
Cn1cc(C(N)=O)c2ccccc21	12.2	-1.0	6.2	2.0	1.5	-0.8	.	.
O=C(Nc1nnc(C2CC2)s1)C1CC(=O)N(c2ccc3c(c2)OCCO3)C1 (stereo not drawn)	61.1*	.	4.6	39.5	2.7	3.1	56.0*	-18.3	Scp-1 Tm shift=1.9
O=C(Nc1ccccc1)Nc1ncc([N+](=O)[O-])s1	-8.7	-0.8	-28.6	-4.9	2.6	2.1	.	.
C[C@H]1CCCCO[C@@H](CN(C)C(=O)C2CCCCC2)[C@@H](C)CN([C@@H](C)CO)C(=O)c2cc(NS(=O)(=O)c3cn(C)cn3)ccc2O1	.	0.9	.	.	.	.	.	.
COCC(=O)N1C[C@H](C)[C@H](OC)CN(C)C(=O)c2cc(NC(=O)NC(C)C)ccc2OC[C@@H]1C	.	-1.2	.	.	.	.	.	.
Cc1sc2ncn(CC(=O)NCc3ccco3)c(=O)c2c1-c1ccc(F)cc1	-0.8	0.7	2.5	19.5	3.8	-0.7	.	.
SMILES	Scp1 inh	CFTR F508del cor	SUMO1 PPI mod	DNMT1 block	STEP block	LMPTP inh	Scp-1 conf	MG interference	others
O=C(C[C@@H]1CC[C@H]2[C@@H](COC[C@H](O)CN2C(=O)c2cnccn2)O1)NCc1ccc(Oc2ccccc2)cc1	.	2.3	.	.	.	.	.	.
COCc1cc(C)c(C#N)c(=S)[nH]1	53.0*	.	-2.2	1.1	-1.2	0.6	6.0	-0.8
C[C@H]1CN([C@@H](C)CO)C(=O)c2cc(C3=CCCC3)cnc2O[C@@H]1CN(C)Cc1ccc(F)cc1	.	3.6	.	.	.	.	.	.
COc1ccc2c3c([nH]c2c1)[C@@H](CO)N(C(=O)C1CCC1)CC31CN(Cc2nccs2)C1	.	-1.5	.	.	.	.	.	.
CO[C@@H]1CN(C)C(=O)c2cc(NC(=O)C3CC3)ccc2OC[C@H](C)N(Cc2cncnc2)C[C@@H]1C	.	-1.2	.	.	.	.	.	.
Cc1noc(C)c1S(=O)(=O)N(C)C[C@H]1Oc2c(NS(=O)(=O)c3cn(C)cn3)cccc2C(=O)N([C@H](C)CO)C[C@H]1C	.	-0.6	.	.	.	.	.	.
O=C(N/N=C/c1cccnc1)c1cccc(NC(=O)c2ccc(Cl)cc2)c1	82.2*	.	66.1*	-8.1	96.8*	20.3	65.4*	-12.0	Scp-1 Tm shift=2.1
CC(=O)N1CCCc2cc(S(=O)(=O)CCC(=O)N3CCN(c4cccc(C)c4)C(C)C3)ccc21 (stereo not drawn)	50.5*	-4.1	7.9	33.4	-1.6	0.2	25.6	6.4
CCOC(=O)N1CCN(c2ccc(S(=O)(=O)N3CCOCC3)cn2)CC1	79.8*	-2.4	-2.1	0.8	3.7	-0.8	-12.2	-15.8
Clc1ccc(C=NN2CCCCCC2)c(Cl)c1	66.7*	-1.5	1.6	2.6	-1.0	0.6	-13.9	-19.5
CC(C)Cn1c(NCCN(C)C)nc2c1c(=O)[nH]c(=O)n2C	6.7	.	1.0	2.2	4.4	-1.1	.	.
CCS(=O)(=O)C1=NN2C(=N)/C(=C\c3ccc(OCCOc4cccc(OC)c4)c(OC)c3)C(=O)N=C2S1	67.1*	0.4	6.8	0.1	-0.8	4.4	65.1*	-15.6	Scp-1 Tm shift=11.2*
O=C(Nc1ccccc1)Nc1nnc(-c2ccccc2)s1	0.9	1.4	1.4	20.2	0.0	-1.8	.	.
